Data on four compounds can be found in ChEMBL document CHEMBL1147559, “Synthesis and antitumor evaluation of benzoylphenylurea analogs” (Bioorg Med Chem Lett, 2004).

Common to all, as to format: functional, cell-based
One experiment has as its system PANC-1. The experiment is described as follows: Inhibitory concentration of compound against growth of human Panc-1 cell line; Resistant. A digest of the protocol:
(§1)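 MTT dye-conversion assay. Cells kept in monolayer at 37 °C in humidified 5% CO2, trypsinized, seeded at 5 × 10³ cells/well and grown 24 h. Then treated 96 h with exponentially increasing drug concentrations in 10% FBS; compound stocks in DMSO. MTT (5 mg/mL in PBS) added for 3 h at 37 °C. Medium replaced with DMSO and OD read at 570 nm.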

The test system of another experiment is A-431. The experiment is described as follows: Inhibitory concentration of compound against growth of human A431 cell line; Resistant. A digest of the protocol: as §1
Experiment [1] has as its system HEp-2. The experiment is described as follows: Inhibitory concentration of compound against growth of human Hep2 cell line; Resistant. Put shortly: as §1
The subject of experiment [2] is MIA PaCa-2. The experiment in a line: Inhibitory concentration of compound against growth of human MIA PaCa cell line; Resistant. A digest of the protocol: as §1
For the next experiment, the system named is HuCCT-1. The experiment in a line: Inhibitory concentration of compound against growth of human HuCCT-1 cell line; Resistant. Put shortly: as §1
In another experiment the test system is SNU-308. The experiment in a line: Inhibitory concentration of compound against growth of human SNU-308 cell line; Resistant. A digest of the protocol:
as §1

Another experiment has as its system HN006 cell line. The experiment in a line: Inhibitory concentration of compound against growth of human HN006 cell line; Resistant. A digest of the protocol:
as §1

The subject of experiment [3] is BXPC-3. The experiment is described as follows: Inhibitory concentration of compound against growth of human BxPC3 cell line; Resistant. Put shortly: as §1
The subject of experiment [4] is BXPC-3. The experiment in a line: Inhibitory concentration of compound against growth of human BxPC3 cell line. Put shortly:
as §1

Experiment [5] has as its system HEp-2. The experiment is described as follows: Inhibitory concentration of compound against growth of human Hep2 cell line. A digest of the protocol:
as §1

For experiment [6], the system named is MIA PaCa-2. The experiment is described as follows: Inhibitory concentration of compound against growth of human Mia-Paca cell line. A digest of the protocol: as §1
Experiment [7] has as its system HEp-2. The experiment in a line: Cytotoxicity of compound against growth of human Hep2 cell line. A digest of the protocol: as §1

By IC50 is commonly meant the concentration needed to halve the response being measured. The low end stands for greater potency, the high end for weaker potency.

With `CNc1ccccc1C(=O)N(C)C(=O)Nc1ccc(Oc2ncc(Br)cn2)c(C)c1`, the Activity entry in the experiment on PANC-1, in the experiment with A-431, in the experiment with HEp-2 [1], with MIA PaCa-2 [2], in the experiment on HuCCT-1 and in the experiment with SNU-308 was “Resistant” throughout. Also, the Activity entry in the experiment with HN006 cell line and in the experiment on BXPC-3 [3] was “Resistant” throughout.

As to `CNc1ccccc1C(=O)NC(=O)Nc1ccc(Oc2ncc(Br)cn2)c(C)c1`, the IC50 in the experiment with BXPC-3 [4], in the experiment with HEp-2 [5] and with MIA PaCa-2 [6] was 1000 nM throughout.

In turn, `Cc1cc(NC(=O)N(C)C(=O)c2ccccc2N)ccc1Oc1ncc(Br)cn1` yielded an IC50 in the experiment on HEp-2 [7] of 5000 nM.

Turning to `Cc1cc(NC(=O)N(C)C(=O)c2ccccc2NC(=O)N(C)C(=O)c2ccccc2N)ccc1Oc1ncc(Br)cn1`, the IC50 in the experiment on HEp-2 [7] was found to be 5000 nM. In other words, the single-digit micromolar range.
